Zone of inhibition data for three compounds are collected here from ChEMBL document CHEMBL4145644 (J Nat Prod, 2018).

Experiment [1] concerns Acholeplasma laidlawii. The experiment can be described thus: Antimicrobial activity against Acholeplasma laidlawii KB174 PG8 assessed as zone of inhibition at 1 ug/disc measured after 24 to 48 hrs by paper disc method. The conditions noted are these: read-out: IZ. In kind it is functional.
Experiment [2] has as its system Proteus vulgaris. Put plainly: Antimicrobial activity against Proteus vulgaris KB127 NBRC 3167 assessed as zone of inhibition at 1 ug/disc measured after 24 to 48 hrs by paper disc method. It counts as functional. Conditions: read-out: IZ. The essentials: (§1)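 Bacteria on nutrient agar (0.5% peptone, 0.5% meat extract, 0.8% agar, pH 7.0), 37 °C, 24 h. Inoculum 0.5% for B. subtilis, E. coli, K. pneumoniae, P. vulgaris; 0.2% for K. rhizophila. 6 mm discs carrying 10 μL compound solution. Zone of inhibition measured.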

Experiment [3] concerns Klebsiella pneumoniae. Put plainly: Antimicrobial activity against Klebsiella pneumoniae KB214 ATCC 10031 assessed as zone of inhibition at 1 ug/disc measured after 24 to 48 hrs by paper disc method. Conditions: read-out: IZ. In kind it is functional. The essentials:
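Paper disc diffusion with 6 mm sterile filter discs, each loaded with 10 μL of compound solution and placed on nutrient agar (0.5% peptone, 0.5% meat extract, 0.8% agar, pH 7.0). Plates seeded with 0.5% inoculum and incubated at 37 °C for 24 h. Inhibition zone diameters measured after incubation.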

In experiment [4] the test system is Xanthomonas campestris. The experiment can be described thus: Antimicrobial activity against Xanthomonas campestris pv. oryzae KB88 assessed as zone of inhibition at 1 ug/disc measured after 24 to 48 hrs by paper disc method. In kind it is functional. Conditions: read-out: IZ. In a few lines:
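Paper disc diffusion with 6 mm sterile filter discs, each loaded with 10 μL of compound solution and placed on nutrient agar (0.5% peptone, 0.5% meat extract, 0.8% agar, pH 7.0). Plates seeded with 1.0% inoculum and incubated at 27 °C for 24 h. Inhibition zone diameters measured after incubation.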

Experiment [5] concerns Kocuria rhizophila. Put plainly: Antimicrobial activity against Kocuria rhizophila KB212 ATCC 9341 assessed as zone of inhibition at 1 ug/disc measured after 24 to 48 hrs by paper disc method. In kind it is functional, Kocuria rhizophila DC2201. Conditions: read-out: IZ. The essentials: as §1
Experiment [6] has as its system Staphylococcus aureus. The experiment can be described thus: Antimicrobial activity against Staphylococcus aureus KB210 ATCC 6538p assessed as zone of inhibition at 1 ug/disc measured after 24 to 48 hrs by paper disc method. It counts as functional. Conditions: read-out: IZ. In a few lines:
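Nutrient agar (0.5% peptone, 0.5% meat extract, 0.8% agar, pH 7.0) inoculated at 0.2% with S. aureus ATCC 6538p. 6 mm filter discs impregnated with 10 μL compound solution were applied. Plates were incubated at 37 °C for 24 h and inhibition zones were measured.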

The test system of experiment [7] is Pseudomonas aeruginosa. Put plainly: Antimicrobial activity against Pseudomonas aeruginosa KB359 NBRC 12582 assessed as zone of inhibition at 1 ug/disc measured after 24 to 48 hrs by paper disc method. Conditions: read-out: IZ. In kind it is functional. In a few lines: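 Pseudomonas aeruginosa NBRC 12582 on nutrient agar (0.5% peptone, 0.5% meat extract, 0.8% agar, pH 7.0), 1.0% inoculation, 37 °C, 24 h. Discs (6 mm) impregnated with 10 μL compound solution placed on plate. Inhibition zones measured.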

Experiment [8] concerns Bacillus spizizenii. Put plainly: Antimicrobial activity against Bacillus subtilis KB211 ATCC 6633 assessed as zone of inhibition at 1 ug/disc measured after 24 to 48 hrs by paper disc method. Conditions: ATCC 6633 KB211, read-out: IZ. In kind it is functional. In a few lines: as §1
In experiment [9] the test system is Escherichia coli. The experiment can be described thus: Antimicrobial activity against Escherichia coli KB213 NIHJ assessed as zone of inhibition at 1 ug/disc measured after 24 to 48 hrs by paper disc method. It counts as functional. Conditions: read-out: IZ. The essentials:
as §1

In experiment [10] the test system is Mycolicibacterium smegmatis. The experiment can be described thus: Antimicrobial activity against Mycobacterium smegmatis KB42 assessed as zone of inhibition at 1 ug/disc measured after 24 to 48 hrs by paper disc method. It counts as functional. The conditions noted are these: read-out: IZ.
Experiment [11] has as its system Saccharomyces cerevisiae. Put plainly: Antimicrobial activity against Saccharomyces cerevisiae harboring 12genedelta0HSR-iERG6 mutant assessed as zone of inhibition at 10 ug/disc measured after 24 to 48 hrs by paper disc method. It counts as functional. Conditions: read-out: IZ. In a few lines:
(§2)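 Paper disc diffusion with 6 mm sterile filter discs, each loaded with 10 μL of compound solution and placed on agar plates. Plates incubated at 27 or 37 °C for 24−48 h, then inhibition zones measured.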

Experiment [12] deals with Aspergillus niger. The experiment can be described thus: Antimicrobial activity against Aspergillus niger KF103 ATCC 6275 assessed as zone of inhibition at 10 ug/disc measured after 24 to 48 hrs by paper disc method. In kind it is functional. The conditions noted are these: read-out: IZ.
For experiment [13], the system named is Saccharomyces cerevisiae. Put plainly: Antimicrobial activity against Saccharomyces cerevisiae BY25929 harboring yrr2/yrs1/pdr1/pdr3 deletion mutant assessed as zone of inhibition at 10 ug/disc measured after 24 to 48 hrs by paper disc method. It counts as functional. Conditions: read-out: IZ. In a few lines: as §2
For experiment [14], the system named is Mucor racemosus. Put plainly: Antimicrobial activity against Mucor racemosus KF223 assessed as zone of inhibition at 10 ug/disc measured after 24 to 48 hrs by paper disc method. It counts as functional. Conditions: read-out: IZ.
In experiment [15] the test system is Saccharomyces cerevisiae. Put plainly: Antimicrobial activity against Saccharomyces cerevisiae BY4741 assessed as zone of inhibition at 10 ug/disc measured after 24 to 48 hrs by paper disc method. It counts as functional. Conditions: read-out: IZ. In a few lines: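 S. cerevisiae BY4741 spread on YPD agar (1% yeast extract, 2% peptone, 2% glucose, 1.5% agar) at 1% inoculation. Sterile 6 mm filter discs loaded with 10 μL compound solution were placed on the plates. Plates were incubated at 27 °C for 48 h, then inhibition zones were measured.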

In experiment [16] the test system is Candida albicans. The experiment can be described thus: Antimicrobial activity against Candida albicans KF1 ATCC 64548 assessed as zone of inhibition at 10 ug/disc measured after 24 to 48 hrs by paper disc method. In kind it is functional. Conditions: read-out: IZ.
Experiment [17] relates to Saccharomyces cerevisiae. Put plainly: Antimicrobial activity against Saccharomyces cerevisiae KF237 ATCC 9763 assessed as zone of inhibition at 10 ug/disc measured after 24 to 48 hrs by paper disc method. The conditions noted are these: read-out: IZ. In kind it is functional.

`CC[C@H]1OC(=O)[C@H](C)[C@@H](O[C@H]2C[C@@](C)(OC)[C@@H](O)[C@H](C)O2)[C@H](C)[C@@H](O[C@@H]2O[C@H](C)C[C@H](N(C)C)[C@H]2O)[C@](C)(O)C[C@@H](C)C(=O)[C@H](C)[C@@H](O)[C@]1(C)O` [ERYTHROMYCIN]: the zone of inhibition at 1 µg/disc in experiment [1] is 28 mm.

As for `C[C@@H](O)[C@H]1C(=O)N2C(C(=O)O)=C(S[C@@H]3CN[C@H](C(=O)N(C)C)C3)[C@H](C)[C@H]12`, the zone of inhibition at 1 µg/disc amounted to 37.8 mm in experiment [2]; 27 mm in experiment [3]; 31.6 mm in [4]; 38 mm in experiment [5]; 35.2 mm in [6]; 47.3 mm in experiment [7]. Further, the results for the zone of inhibition at 1 µg/disc in experiment [8], in experiment [9] and in [10] were 24.1 mm, 31 mm and 9.5 mm, respectively.

For the compound `C[C@@H]1[C@H](O)[C@@H](C)/C=C/C=C/C=C/C=C/C=C/C=C/C=C/[C@H](O[C@@H]2O[C@H](C)[C@@H](O)[C@H](N)[C@@H]2O)C[C@@H]2O[C@](O)(C[C@@H](O)C[C@@H](O)[C@H](O)CC[C@@H](O)C[C@@H](O)CC(=O)O[C@H]1C)C[C@H](O)[C@H]2C(=O)O` [AMPHOTERICIN B], the zone of inhibition at 10 µg/disc stood at 9.8 mm in [11]; 16.1 mm in [12]; 11.7 mm in experiment [13]; 15.1 mm in experiment [14]; 8.2 mm in [15]; 13 mm in experiment [16]. Moreover, the zone of inhibition at 10 µg/disc in experiment [17] turned out to be 14.5 mm.
